≈ marks a conversion by molar mass, not a printed value.
What was measured:
[1] = Compound was evaluated for physico-chemical property of Water solubility (bile acid) at 25 degree C; type: ADME
Method in brief: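 For solubility, solutions were held for 1 month, filtered through 0.22 µm, and methanol was added to prevent crystallization. Dissolved bile acid was quantified enzymatically with 3α-hydroxysteroid dehydrogenase.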

Rattus norvegicus [2] = organism: Rattus norvegicus; assay: Compound was evaluated for Percent hepatic uptake; type: functional
Method in brief: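 Single-pass isolated perfused rat liver; perfusate Krebs-Ringer bicarbonate pH 7.4 with glucose and 3% w/v fatty-acid-free bovine serum albumin, Evans blue (1 mg/g liver) as flow/recovery marker. 200 μL of 10-µmol/L bile acid injected; outflow collected at 10-s intervals, bile acid measured enzymatically (3α-hydroxysteroid dehydrogenase), Evans blue at 610 nm. Outflow corrected for Evans blue; uptake = 100% − outflow.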

Rattus norvegicus [3] = organism: Rattus norvegicus; assay: Compound was evaluated for Cholesterol secretion; type: functional
Method in brief: (§1)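 Male Sprague–Dawley rats (300-330 g) were anesthetized with ethyl carbamate and the bile was collected. Bile acids were given i.v. as sodium salts via the femoral vein at 50 mg per animal, five rats per group, and bile was sampled at 15-min intervals. Flow volume and bile acid, cholesterol and phospholipid concentrations were measured by enzymatic assays. Controls were five rats; values are mean ± SD.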

Rattus norvegicus [4] = organism: Rattus norvegicus; assay: Compound was evaluated for Phospholipid secretion; type: functional; method in brief: as §1
Rattus norvegicus [5] = organism: Rattus norvegicus; assay: Compound was evaluated for Bile acid secretion; type: functional; method in brief: as §1
[6] = Compound was evaluated for physico-chemical property of Critical micellar concentration (CMC); type: ADME
Method in brief: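 For the CMC, sodium salt solutions from 0.1 to 100 mmol were adjusted to pH 8.00 with NaOH and rotated for 1 day at room temperature in the dark with excess Azulene or Orange OT dye. After 0.22-µm filtration, absorbance was read at 580 or 490 nm and plotted against bile salt concentration. Values are mean ± SD of five determinations.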

[7] = target: Serum albumin (Homo sapiens) (UniProt P02768); assay: Compound was evaluated for Albumin affinity constant
[8] = Compound was evaluated for physico-chemical property of Constant, pKa; type: physicochemical
Rattus norvegicus [9] = organism: Rattus norvegicus; assay: Compound was evaluated for Bile flow; type: functional; method in brief: as §1

Compound: CC(C1CC1C(=O)O)C1CC[C@H]2[C@@H]3[C@@H](O)CC4C[C@H](O)CCC4(C)[C@H]3CCC12C (some centres not stated)
- solubility [1]: 11.8 µM (≈ 4.77 µg/mL)
- Intake (Rattus norvegicus [2]): 46%
- Secretion (Rattus norvegicus [3]): 2.7 µM/h/kg
- Secretion (Rattus norvegicus [4]): 9.5 µM/h/kg
- Secretion (Rattus norvegicus [5]): 97 µM/h/kg
- CMC [6]: 15.5 mM
- Affinity constant [7]: 68000 l M-1
- pKa [8]: 5.01
- Bile flow (Rattus norvegicus [9]): 1.68 mL/h

Compound: C[C@H](CCC(=O)O)[C@H]1CC[C@H]2[C@@H]3[C@@H](O)C[C@@H]4C[C@H](O)CC[C@]4(C)[C@H]3CC[C@]12C [URSODIOL]
- solubility [1]: 9 µM (≈ 3.53 µg/mL)
- Intake (Rattus norvegicus [2]): 50%
- Secretion (Rattus norvegicus [3]): 2.12 µM/h/kg
- Secretion (Rattus norvegicus [4]): 6.47 µM/h/kg
- Secretion (Rattus norvegicus [5]): 98 µM/h/kg
- CMC [6]: 19 mM
- pKa [8]: 5.08
- Bile flow (Rattus norvegicus [9]): 1.08 mL/h
